Assay results from different studies.
Lines come from different studies, so protocols differ.
Target: Casein kinase I isoform gamma-1 (CSNK1G1, Homo sapiens, UniProt Q9HCP0)

SMILES	assay	conditions	remaining binding
CCN1CCN(Cc2ccc(C(=O)Nc3ccc(C)c(Oc4ccc5c(c4)CC(=O)N5)c3)cc2C(F)(F)F)CC1	binding, competition with immobilised ligand	1 µM	100%
C[C@@H]1CCN(c2nccc(-c3cnn4ncccc34)n2)C1	binding	1 µM	87%
COc1cccc(CNC(=O)c2nc3scc(COCc4ccc(C(=O)O)cc4)c3c(=O)[nH]2)c1	cell-free assay, competition with immobilised ligand	1 µM	100%
O=C(NCC1CCOCC1)c1n[nH]cc1NC(=O)c1c(F)cccc1F	binding, competition with immobilised ligand	1 µM	78%
COc1cnc(Nc2cccc(S(N)(=O)=O)c2)nc1N1CCN(c2ccccc2)C(=O)C1	binding, competition with immobilised ligand	1 µM	100%
N[C@H]1CCN(c2nccc(-c3cnn4ncccc34)n2)C1	binding	1 µM	82%
C[C@@H]1CN(c2cc(-c3n[nH]c4ccc(OC5(C)CC5)cc34)ncn2)C[C@H](C)O1	cell-free assay, competition with immobilised ligand	0.1 µM	100%
c1cncc(-c2cccc(Nc3nccc(NC4CCCCC4)n3)c2)c1	binding, competition with immobilised ligand	10 µM	89%
C[C@@H]1CN(c2cc(-c3nn(C)c4ccc(OC5(C)CC5)cc34)ncn2)C[C@H](C)O1	cell-free assay, competition with immobilised ligand	1 µM	89%
O=C(c1ccc(Nc2nccc(-c3cc4ccccc4s3)n2)cc1)N1CCC(N2CCCC2)CC1	binding, competition with immobilised ligand	1 µM	88%
CC(=O)c1c(NS(C)(=O)=O)c2cc(-c3ccc(Cl)cc3)c(-c3ccc(Cl)cc3Cl)nc2n(C)c1=O	cell-free assay, competition with immobilised ligand	1 µM	92%
CN(C)c1nccc(-c2cnc3ncccn23)n1	binding	1 µM	81%
FC(F)(F)Oc1cccc(-c2cnc3ccc(-c4ccncc4)nn23)c1	cell-free assay, competition with immobilised ligand	5 µM	67%
CN(CCCC(F)(F)F)c1nccc(-c2cnn3ncccc23)n1	binding	1 µM	100%
O=C(NCCCN1CCOCC1)c1ccc(Nc2ncc(Cl)c(-c3ccc(Cl)s3)n2)cc1	binding, competition with immobilised ligand	1 µM	88%
CN(c1nccc(-c2cnn3ncccc23)n1)C1CC1	binding	1 µM	100%
CN(C)c1ncnc(-c2ccc3nc(Nc4cc(CN5CCN(C(=O)CC(F)(F)F)CC5)ccn4)[nH]c3c2)c1Cl	cell-free assay, competition with immobilised ligand	1 µM	76%
CN(C)c1nccc(-c2cnn3ncccc23)n1	binding	1 µM	100%
CNC(=O)[C@@H]1CC[C@@H](n2c(-c3ccc4cnccc4c3)nc3ccc(C(=O)NCc4cccc(C(N)=O)c4)cc32)C1	binding, competition with immobilised ligand	1 µM	100%
